CHOP inh – CHOP inhibition in unfolded protein response; AID 2732; inhibition, % at 10 µM; 220,000 tested, 3.8% active; CHO-K1 CHOP-promoter luciferase, tunicamycin-induced, 15-18 h;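 active = compounds that reduced the stress-induced luciferase reporter signal by more than about 70% of percent inhibition, limit read from the data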;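 also: 0% = tunicamycin plus vehicle and 100% = wells without tunicamycin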
CHOP UPR activ – apoptotic UPR (CHOP) activation; CHO-CHOP luciferase reporter, luminescence; percent of tunicamycin response over DMSO baseline; activation, % at 10 µM; 330,000 tested, 0.34% active; AID 449763;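 active = at 10 µM dose, activation of 40% or more, normalized to positive control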;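 also: 100% = tunicamycin at 10 µg/mL and 0% = DMSO alone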
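Assay system: CHO cells with stable CHOP pathway luciferase reporter; Buffer or medium: F12 plus 10% serum; Times: 16-18 h cell attachment, then 6 h compound exposure, 37 °C; Signal: luciferase luminescence; Read-out basis: percent activation relative to tunicamycin control; Control set: tunicamycin high control, DMSO low control.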
UPR XBP1 act – adaptive UPR (XBP1) activation; 330,000 tested, 0.33% active; CHO-XBP1 luciferase reporter, IRE1-XBP1 UPR activation, luminescence; percent of tunicamycin response, DMSO as zero; activation, % at 20 µM;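 active = versus positive control, 20 µM dose yields 30% or more activation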;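 also: 100% = tunicamycin at 10 µg/mL and 0% = DMSO only wells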
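assay system = CHO-XBP1 luciferase reporter cells | amount = 1000 cells/well | buffer or medium = F12 plus 10% FBS | compound dosing = single point, 20 µM final compound, 1% DMSO | incubation = 16-18 h cell attachment at 37 °C, then 6 h compound exposure | detection = Steady-Glo luminescence read | controls = tunicamycin 10 µg/mL and vehicle-only wells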
TLR9-MyD88 inh – TLR9-MyD88 interaction inhibition; 340,000 tested, 0.21% active; inhibition, % at 4.98 µM; AID 504734; CHO BLA complementation TLR9-MyD88, CCF4 FRET ratio; Q9NR96+Q99836;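 active = inhibition above the mean over all tested compounds plus 3 SD, cut at about 21% in these data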;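 also: 0% = DMSO only wells and 100% = clavulanate BLA inhibitor control wells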
TLR4 MyD88 comp – blocks binding of human TLR4 to MyD88 | O00206+Q99836 | HeLa CL3-4 TLR4/MyD88 BLA complementation, FRET ratio | inhibition, % at 8.4 µM | 200,000 tested, 0.18% active | AID 861; in the data active = inhibition above about 25%;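 also: 0% = vehicle and 100% = reference inhibitor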
Target sequence (O00206 whole entry, looked up): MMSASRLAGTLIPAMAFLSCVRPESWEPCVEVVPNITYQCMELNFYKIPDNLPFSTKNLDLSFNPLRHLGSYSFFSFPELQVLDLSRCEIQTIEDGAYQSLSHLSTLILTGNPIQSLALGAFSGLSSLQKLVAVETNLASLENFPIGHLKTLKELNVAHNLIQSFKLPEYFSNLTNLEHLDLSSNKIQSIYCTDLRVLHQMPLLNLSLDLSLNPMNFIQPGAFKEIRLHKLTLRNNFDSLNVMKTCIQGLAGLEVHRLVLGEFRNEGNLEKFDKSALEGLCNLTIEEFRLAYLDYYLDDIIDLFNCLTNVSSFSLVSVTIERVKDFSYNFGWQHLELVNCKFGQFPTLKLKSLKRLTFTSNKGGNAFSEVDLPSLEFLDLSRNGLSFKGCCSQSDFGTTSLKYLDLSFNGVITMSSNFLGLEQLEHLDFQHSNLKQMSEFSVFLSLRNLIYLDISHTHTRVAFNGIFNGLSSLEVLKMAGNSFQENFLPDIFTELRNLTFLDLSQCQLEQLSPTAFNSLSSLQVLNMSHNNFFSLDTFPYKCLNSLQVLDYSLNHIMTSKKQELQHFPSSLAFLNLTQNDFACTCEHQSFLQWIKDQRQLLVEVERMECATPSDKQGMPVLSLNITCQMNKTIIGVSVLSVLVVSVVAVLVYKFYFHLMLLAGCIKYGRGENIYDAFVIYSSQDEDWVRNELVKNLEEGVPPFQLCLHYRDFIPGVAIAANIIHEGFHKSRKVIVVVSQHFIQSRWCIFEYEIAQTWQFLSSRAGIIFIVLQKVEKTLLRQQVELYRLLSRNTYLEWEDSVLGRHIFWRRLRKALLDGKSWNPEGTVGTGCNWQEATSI
Target sequence (Q99836 whole entry, looked up): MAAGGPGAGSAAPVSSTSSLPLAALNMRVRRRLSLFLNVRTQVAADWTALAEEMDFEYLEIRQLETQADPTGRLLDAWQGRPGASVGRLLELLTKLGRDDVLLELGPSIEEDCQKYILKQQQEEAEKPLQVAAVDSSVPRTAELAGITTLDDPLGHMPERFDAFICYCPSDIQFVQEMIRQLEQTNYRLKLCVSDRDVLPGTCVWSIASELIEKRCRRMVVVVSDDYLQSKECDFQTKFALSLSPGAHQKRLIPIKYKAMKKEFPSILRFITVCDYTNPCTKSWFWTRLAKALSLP
NOD2 RIPK2 PPI – NOD2-RIPK2 protein interaction inhibition; O43353; CHO BLA complementation NOD2-RIPK2, CCF4 ratio; inhibition, % at 4.98 µM; 360,000 tested, 0.38% active; AID 624267; in the data active = inhibition above about 21%;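 also: 0% = vehicle only and 100% = reference blocker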
* hit, by the source's call; . = no result shown. Shown is part of a subset that was picked to be rich in hits.

SMILES	CHOP inh	CHOP UPR activ	UPR XBP1 act	TLR9-MyD88 inh	TLR4 MyD88 comp	NOD2 RIPK2 PPI
CCOC(=O)c1c(-c2ccccc2)csc1NC(=O)CCN1CCOCC1	-4	-1	2	4	-13	-4
CCN(CC)S(=O)(=O)c1cccc(NC(=O)COC(=O)c2cc(C)oc2C)c1	72*	5	-3	10	-3	1
Cc1cccc(NC(=S)c2nc3ccccc3s2)c1	32	2	0	-11	-4	-2
CCOC(=O)c1cc(CC)sc1NC(=O)c1ccc(N2C(=O)CCC2=O)cc1	-1	1	2	-9	-12	-4
COc1ccc(NC(=O)N[C@H]2CC[C@@H](CC(=O)NC3CCC3)O[C@@H]2CO)cc1	.	.	.	.	.	-7
O=C1C(CO)C(CO)C(CO)C1CO (stereo not drawn)	.	.	.	6	.	-6
CCCOc1ccc(S(=O)(=O)NCCCN2CCOCC2)c2ccccc12	71*	-2	-4	-1	0	-2
O=C(Nc1ccc(Cl)c(Cl)c1)Nc1ccc(Br)cc1F	101*	3	5	8	1	-13
FC(F)(F)c1nc(N2CCCC2)ncc1-c1nnnn1-c1ccccc1	72*	2	0	-7	4	3
O=C(Cc1cccc2ccccc12)N/N=C1\CCCc2ccccc21	92*	1	-3	-10	7	9
COc1ccccc1C(=O)N/N=C(\C)CC(=O)Nc1ccccc1NC(C)=O	.	-1	-5	-2	.	-10
C=CCSC1=NC(=O)/C(=C/c2cccs2)S1	81*	.	.	-2	11	-6
O=C(Oc1ccc(Cl)c2cccnc12)c1cccc([N+](=O)[O-])c1	50	20	8	1	-1	-5
Cc1c(Cl)c([N+](=O)[O-])nn1Cc1ccc(C(=O)N/N=C\c2ccccn2)o1	73*	.	.	12	0	-3
Cc1ccc(C(C(=O)NCc2ccco2)N(Cc2ccco2)C(=O)CNC(=O)c2ccco2)cc1 (stereo not drawn)	20	0	-1	3	0	5
CCSc1n[nH]c2nc3c(c(=O)n12)C1(CCCC1)Cc1ccccc1-3	88*	-2	-4	-12	17	-8
COc1cc(/C=C/C(=O)O)cc(S(=O)(=O)NCc2ccco2)c1OC	19	-1	0	-15	-2	-1
CCOC(=O)c1cc(CC)sc1NC(=O)Cc1ccsc1	75*	-2	-3	5	-9	-1
CC1CCN(c2ncnc3c2cnn3Cc2ccc(Cl)cc2)CC1	73*	1	0	-3	-5	6
CCOc1ccc(Nc2oc(-c3ccc(Cl)cc3)nc2C#N)cc1	75*	5	4	6	1	-13
Cc1cc(C(=O)OC(C)C(=O)Nc2nc(-c3ccccc3)cs2)c(C)o1 (stereo not drawn)	45	0	-2	-6	-16	-9
O=C(Cc1ccc(Cl)cc1Cl)Nc1ccc(OC(F)F)c(Cl)c1	95*	2	-2	0	-12	6
CCOC(=O)Cc1csc(NC(=O)CSc2nnc(-c3ccc(F)cc3)o2)n1	78*	-2	-3	8	1	-8
COC(=O)c1ccc(OCC(O)CN(CC(C)C)CC(C)C)cc1 (stereo not drawn)	87*	-2	-3	5	10	-5
Clc1ccc(-c2nc3ccccc3nc2-c2ccccc2)cc1	74*	1	2	13	-7	-14
SMILES	CHOP inh	CHOP UPR activ	UPR XBP1 act	TLR9-MyD88 inh	TLR4 MyD88 comp	NOD2 RIPK2 PPI
O=C(N/N=C\c1ccccn1)C1COc2cc3ccccc3cc2O1 (stereo not drawn)	72*	-4	-1	-9	19	-3
Cc1cccc(Nc2nc(-c3ccc(O)c(O)c3)cs2)n1	.	100*	17	-8	.	-8
O=C(Nc1ccc2c(c1)OCO2)Nc1ccc(Cl)cc1Cl	91*	3	4	-1	0	16
CCOC(=O)C1=C(C)NC(C)=C(C(=O)OC)C1c1ccco1 (stereo not drawn)	2	3	3	-1	.	1
Cc1cccc(-n2c(CNC(=O)c3ccc(S(=O)(=O)N(C)C)cc3)nnc2SCC(=O)Nc2ccc(F)cc2)c1	31	0	-3	-9	-9	2
COc1ccccc1C(=O)Oc1ccc(C(C)(C)C)cc1	75*	4	0	-8	1	-11
Cc1noc(NS(=O)(=O)c2ccc(NS(=O)(=O)c3ccc(C(C)(C)C)cc3)cc2)c1C	.	.	.	-10	.	-10
O=[N+]([O-])c1ccccc1N/N=C/c1c[nH]c2ccccc12	-15	3	6	-6	-16	-7
COc1ccc(S(=O)(=O)NCCSc2ccc(C)cc2)cc1OC	36	0	-2	-6	13	13
Cc1cccc(NC(=O)CSCC(=O)N2CCN(C(=O)c3ccco3)CC2)c1	.	-1	-2	-9	.	-9
O=C(Nc1cccc2ccccc12)c1ccc(Br)o1	-4	.	.	-1	5	0
COc1ccc(-c2c(C(F)(F)F)oc3cc(OCC(=O)Nc4ccccc4C(F)(F)F)ccc3c2=O)cc1OC	91*	.	.	1	-1	-5
COc1nc(-c2ccccc2)ccc1-c1noc(-c2ccccc2F)n1	-31	3	4	-11	4	-4
Cc1nc(N2CCOCC2)nc(OC(C)C)c1[N+](=O)[O-]	84*	-1	1	-2	11	-10
CCCCNC(=O)CSc1nc2ccccc2n1S(=O)(=O)c1ccc(Br)cc1	23	-2	-3	1	-13	5
O=C(COc1cc(Cl)c(Cl)cc1Cl)Nc1ccncc1	52	3	0	0	-7	-13
Cc1cc(=O)n2nc(-c3ccc(C(F)(F)F)cc3)sc2n1	75*	1	-1	-5	6	-3
NS(=O)(=O)c1ccc(NC(=S)N2CCN(c3ccc(Cl)c(Cl)c3)CC2)cc1	87*	7	3	3	3	-5
COc1ccc(C(=O)NCCSc2ccccc2)cc1OC	3	6	0	-4	6	-4
CCOc1ccc(C2=NNC(c3cccs3)=Nc3ccc(OCC)cc32)cc1	27	1	-4	.	0	.
CC1Cc2ccccc2N1CC(=O)NC(c1ccccc1)c1ccccc1 (stereo not drawn)	87*	0	0	5	0	-9
COc1ccc(-c2nc(N)ncc2-c2csc(C)n2)c(O)c1	73*	0	0	-13	6	3
O=C(OCCO)c1c(C2=CCCCC2)oc2c1C(OCCO)CCC2 (stereo not drawn)	.	.	.	.	.	1
